# Measurements: ChEMBL document CHEMBL1177781, “Synthesis and SAR of potent inhibitors of the Hepatitis C virus NS3/4A protease: exploration of P2 quinazoline substituents” (Bioorg Med Chem Lett, 2010)
# System: Liver microsomes
# Assay: Intrinsic clearance in human liver microsomes
# Format: ADME, Microsome
# Conditions: not given
# Method in brief: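 Metabolic stability in human liver microsomes was expressed as intrinsic clearance (Cl_int, µL/min/mg).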
row,SMILES,CL
1,CN1CCCC/C=C\[C@@H]2C[C@@]2(C(=O)NS(=O)(=O)C2CC2)NC(=O)[C@@H]2C[C@@H](Oc3nc(-c4ccccc4)nc4ccccc34)C[C@H]2C1=O,58 µL/min
2,COc1ccc2c(O[C@@H]3C[C@H]4C(=O)N[C@]5(C(=O)NS(=O)(=O)C6CC6)C[C@H]5/C=C\CCCCN(C)C(=O)[C@@H]4C3)nc(-c3ccccc3)nc2c1,88 µL/min
3,COc1ccc2c(O[C@@H]3C[C@H]4C(=O)N[C@]5(C(=O)NS(=O)(=O)C6CC6)C[C@H]5/C=C\CCCCN(C)C(=O)[C@@H]4C3)nc(-c3nc(C(C)C)cs3)nc2c1,76 µL/min
4,COc1ccc2c(O[C@@H]3C[C@H]4C(=O)N[C@]5(C(=O)NS(=O)(=O)C6CC6)C[C@H]5/C=C\CCCCN(C)C(=O)[C@@H]4C3)nc(-c3ccc(F)cc3)nc2c1,32 µL/min
5,COc1ccc(-c2nc(O[C@@H]3C[C@H]4C(=O)N[C@]5(C(=O)NS(=O)(=O)C6CC6)C[C@H]5/C=C\CCCCN(C)C(=O)[C@@H]4C3)c3ccc(OC)c(C)c3n2)cc1,11 µL/min

# System: not listed separately
# Assay: Apparent permeability across human Caco-2 cells
# Format: ADME, cell-based
# Conditions: not given
row,SMILES,Papp
1,CN1CCCC/C=C\[C@@H]2C[C@@]2(C(=O)NS(=O)(=O)C2CC2)NC(=O)[C@@H]2C[C@@H](Oc3nc(-c4ccccc4)nc4ccccc34)C[C@H]2C1=O,21 ×10⁻⁶ cm/s
2,COc1ccc2c(O[C@@H]3C[C@H]4C(=O)N[C@]5(C(=O)NS(=O)(=O)C6CC6)C[C@H]5/C=C\CCCCN(C)C(=O)[C@@H]4C3)nc(-c3ccccc3)nc2c1,13 ×10⁻⁶ cm/s
3,COc1ccc2c(O[C@@H]3C[C@H]4C(=O)N[C@]5(C(=O)NS(=O)(=O)C6CC6)C[C@H]5/C=C\CCCCN(C)C(=O)[C@@H]4C3)nc(-c3ccc(F)cc3)nc2c1,20 ×10⁻⁶ cm/s
4,COc1ccc(-c2nc(O[C@@H]3C[C@H]4C(=O)N[C@]5(C(=O)NS(=O)(=O)C6CC6)C[C@H]5/C=C\CCCCN(C)C(=O)[C@@H]4C3)c3ccc(OC)c(C)c3n2)cc1,9 ×10⁻⁶ cm/s

# Molecular target: not listed separately
# Assay: Inhibition of HCV 1a NS3/4A protease
# Design: species or system Hepatitis C virus subtype 1a
# Conditions: not given
# Method in brief: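 Enzyme inhibition was determined as Ki against recombinant full-length NS3 enzyme, following a literature procedure, in an external laboratory.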
row,SMILES,Ki
1,CN1CCCC/C=C\[C@@H]2C[C@@]2(C(=O)NS(=O)(=O)C2CC2)NC(=O)[C@@H]2C[C@@H](Oc3nc(-c4ccccc4)nc4ccccc34)C[C@H]2C1=O,0.4 nM
2,COc1ccc2c(O[C@@H]3C[C@H]4C(=O)N[C@]5(C(=O)NS(=O)(=O)C6CC6)C[C@H]5/C=C\CCCCN(C)C(=O)[C@@H]4C3)nc(-c3ccccc3)nc2c1,0.4 nM
3,COc1ccc2c(O[C@@H]3C[C@H]4C(=O)N[C@]5(C(=O)NS(=O)(=O)C6CC6)C[C@H]5/C=C\CCCCN(C)C(=O)[C@@H]4C3)nc(-c3nc(C(C)C)cs3)nc2c1,1.2 nM
4,COc1ccc2c(O[C@@H]3C[C@H]4C(=O)N[C@]5(C(=O)NS(=O)(=O)C6CC6)C[C@H]5/C=C\CCCCN(C)C(=O)[C@@H]4C3)nc(-c3ccc(F)cc3)nc2c1,0.2 nM
5,COc1ccc(-c2nc(O[C@@H]3C[C@H]4C(=O)N[C@]5(C(=O)NS(=O)(=O)C6CC6)C[C@H]5/C=C\CCCCN(C)C(=O)[C@@H]4C3)c3ccc(OC)c(C)c3n2)cc1,0.6 nM

# System: Hepatitis C virus
# Assay: Antiviral activity against HCV1b infected in human Huh7 cells assessed as inhibition viral subgenomic replication
# Format: functional, organism-based, Hepacivirus hominis
# Conditions: genotype 1b, Huh-7
# Method in brief: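 Cell-based EC50 was measured in Huh7 cells carrying the subgenomic bicistronic HCV replicon clone ET, with a luciferase read-out.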
row,SMILES,EC50
1,CN1CCCC/C=C\[C@@H]2C[C@@]2(C(=O)NS(=O)(=O)C2CC2)NC(=O)[C@@H]2C[C@@H](Oc3nc(-c4ccccc4)nc4ccccc34)C[C@H]2C1=O,52 nM
2,COc1ccc2c(O[C@@H]3C[C@H]4C(=O)N[C@]5(C(=O)NS(=O)(=O)C6CC6)C[C@H]5/C=C\CCCCN(C)C(=O)[C@@H]4C3)nc(-c3ccccc3)nc2c1,14 nM
3,COc1ccc2c(O[C@@H]3C[C@H]4C(=O)N[C@]5(C(=O)NS(=O)(=O)C6CC6)C[C@H]5/C=C\CCCCN(C)C(=O)[C@@H]4C3)nc(-c3nc(C(C)C)cs3)nc2c1,58 nM
4,COc1ccc2c(O[C@@H]3C[C@H]4C(=O)N[C@]5(C(=O)NS(=O)(=O)C6CC6)C[C@H]5/C=C\CCCCN(C)C(=O)[C@@H]4C3)nc(-c3ccc(F)cc3)nc2c1,11 nM
5,COc1ccc(-c2nc(O[C@@H]3C[C@H]4C(=O)N[C@]5(C(=O)NS(=O)(=O)C6CC6)C[C@H]5/C=C\CCCCN(C)C(=O)[C@@H]4C3)c3ccc(OC)c(C)c3n2)cc1,8 nM
